Test results reported in ChEMBL document CHEMBL1140131, “Synthesis and in vitro evaluation of 5-[(18)f]fluoroalkyl pyrimidine nucleosides for molecular imaging of herpes simplex virus type 1 thymidine kinase reporter gene expression” (J Med Chem, 2008).
Each block holds one molecule with its values, some of them ahead of it.

How the values were obtained:
RG2 [1] = experiment: Cytotoxicity against RG2 cells after 72 hrs by MTT assay; assay type: cell-based; conditions: rat, rg2, 72 h
Summary of the method: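 RG2 cells were seeded at 1.5 × 10^3/well, left overnight, then exposed to drug at 0.001–1000 μmol/L in culture medium, in quadruplicate, for 72 h at 37 °C. MTT (1 mg/mL) was added for 3 h and the formazan dissolved in DMSO. Absorbance was read at 490 nm with a 650 nm reference, blank subtracted, and growth given as % of untreated control. CC50 was taken as mean of three experiments.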

[2] = Cytotoxicity against HSV1-tk gene overexpressing RG2TK+ cells after 72 hrs by MTT assay; assay type: cell-based; conditions: rat
Summary of the method: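 RG2TK+ cells (HSV1-tk-transduced rat glioma) seeded at 1.5 × 10^3 cells/well overnight, then exposed to drug at 0.001–1000 μmol/L in quadruplicate for 72 h at 37 °C. MTT (1 mg/mL) added for 3 h; formazan dissolved in DMSO and read at 490 nm (650 nm reference). Blanks subtracted; growth given as % of untreated control. CC50 reported as mean ± S.E.M. of three experiments in duplicate.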

[3] = Inhibition of [125I]FIAU uptake in RG2TK+ cells overexpressing HSV1-tk gene; assay type: functional, cell-based; conditions: Rattus norvegicus
Summary of the method: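 HSV1-tk-expressing RG2TK+ glioma cells incubated 2 h with [125I]FIAU plus inhibitor at 0–300 μM. Cell-associated radioactivity measured. IC50 is the concentration giving 50% inhibition of [125I]FIAU uptake; mean ± S.D. of at least three experiments in duplicate.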

RG2 [4] = experiment: Selectivity index, ratio of cellular uptake in HSV1-tk gene overexpressing RG2TK+ cells to cellular uptake in RG2 cells; assay type: functional, Rattus norvegicus
Summary of the method: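 Tracer uptake measured in parallel in HSV1-tk-transduced RG2TK+ and wild-type RG2 glioma cells: 37 °C, serum-free medium, ~0.2 MBq 18F-tracer. Activity was gamma counted and normalized to viable cells and dose. The index is the average ratio of accumulation in RG2TK+ to accumulation in RG2.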

RG2 [5] = experiment: Cellular uptake in RG2 cells assessed per 10^6 cells at 0.2 MBq after 2 hrs; assay type: ADME, cell-based; conditions: rat, rg2, 2 h
Summary of the method: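 Wild-type RG2 rat glioma monolayers (5 × 10^5 cells/well, 24 h growth) were incubated at 37 °C in 0.5 mL serum-free medium with about 0.2 MBq (5 μCi) of 18F-labelled nucleoside (SA 18.5–925 GBq/μmol). After 2 h they were washed with cold PBS, trypsinized and viable cells counted by trypan blue. Gamma counts (400–1600 keV) were normalized to viable cell number and to total activity, expressed as % per 10^6 cells. Three or more experiments, each in duplicate.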

[6] = Lipophilicity, log P at pH 7.4; assay type: physicochemical; conditions: buffer
Summary of the method: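 Radiolabelled nucleoside (20 μL in water) was partitioned between 3 g 1-octanol and 3 g 0.1 M NaH2PO4 buffer, pH 7.4. The mixture was vortexed 3 min at room temperature, then centrifuged 5 min. Weighed 0.5 g samples of each layer were gamma counted, and the octanol layer was repartitioned until values were consistent. log P was taken as the log of the ratio of cpm/g octanol to cpm/g buffer. Triplicate, repeated three times.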

[7] = Cellular uptake in HSV1-tk gene overexpressing RG2TK+ cells assessed per 10^6 cells at 0.2 MBq after 2 hrs; assay type: ADME; conditions: rat
Summary of the method: (§1)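 RG2 rat glioma cells transduced with HSV1-tk (kept in G418 250 mg/L), 5 × 10^5 cells/well, grown 24 h, then incubated at 37 °C in serum-free medium with ~0.02 MBq [125I]FIAU or ~0.2 MBq 18F-tracer. Sampled at 5–120 min. After cold PBS washes and trypsinization, cell-bound activity was gamma counted and normalized to viable (trypan blue) cells and to total dose. Mean ± S.D., ≥3 experiments in duplicate.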

RG2 [8] = experiment: Cellular uptake in RG2 cells assessed per 10^6 cells at 0.02 MBq after 2 hrs; assay type: ADME, cell-based; conditions: rat, rg2, 2 h
Summary of the method: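 Wild-type RG2 rat glioma monolayers (5 × 10^5 cells/well, grown 24 h at 37 °C in DMEM, 10% FBS) washed with warm PBS, then incubated at 37 °C in 0.5 mL serum-free medium with about 0.02 MBq [125I]FIAU (SA 2,200 Ci/mmol). After 2 h, cells were washed with cold PBS, trypsinized and counted for viability by trypan blue. Cell-associated gamma counts were normalized to viable cells and to activity added, given as % per 10^6 cells. Three or more experiments, each in duplicate.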

[9] = Cellular uptake in HSV1-tk gene overexpressing RG2TK+ cells assessed per 10^6 cells at 0.02 MBq after 2 hrs; assay type: ADME; conditions: rat; summary of the method: as §1

Structure (SMILES): Nc1nc(O)c2ncn(COC(CO)CO)c2n1 [GANCICLOVIR]
CC50 (RG2 [1]): 377 µM | CC50 [2]: 5.86 µM

Structure (SMILES): O=c1[nH]c(=O)n([C@@H]2O[C@H](CO)[C@@H](O)[C@@H]2F)cc1CCCCF
CC50 (RG2 [1]): 355 µM | IC50 [3]: 23 µM | CC50 [2]: 346 µM

Structure (SMILES): O=c1[nH]c(=O)n([C@H]2C[C@H](O)[C@@H](CO)O2)cc1CCC[18F]
Ratio (RG2 [4]): 20.5 | Drug uptake (RG2 [5]): 0.41% | logD [6]: -0.57 | Drug uptake [7]: 8.2%

logD [6]: 1.22
Structure (SMILES): O=c1[nH]c(=O)n([C@@H]2O[C@H](CO)[C@@H](O)[C@H]2F)cc1/C=C/[123I]

Structure (SMILES): O=c1[nH]c(=O)n([C@@H]2O[C@H](CO)[C@@H](O)[C@@H]2F)cc1[125I]
Ratio (RG2 [4]): 9.9 | logD [6]: 0.05 | Drug uptake (RG2 [8]): 3.4% | Drug uptake [9]: 29.4%

Structure (SMILES): O=c1[nH]c(=O)n([C@@H]2O[C@H](CO)[C@@H](O)[C@@H]2F)cc1CCCCCF
CC50 (RG2 [1]): > 1000 µM | IC50 [3]: 22.9 µM | CC50 [2]: 375 µM

Structure (SMILES): O=c1[nH]c(=O)n([C@@H]2O[C@H](CO)[C@@H](O)[C@@H]2F)cc1CCCCC[18F]
Ratio (RG2 [4]): 5.5 | Drug uptake (RG2 [5]): 0.24% | logD [6]: 0.74 | Drug uptake [7]: 1.2%

logD [6]: 1.24
Structure (SMILES): O=c1[nH]c(=O)n([C@@H]2O[C@H](CO)[C@@H](O)[C@@H]2F)cc1/C=C/[123I]

Structure (SMILES): O=c1[nH]c(=O)n([C@H]2C[C@H](O)[C@@H](CO)O2)cc1CCCCC[18F]
Ratio (RG2 [4]): 19.9 | Drug uptake (RG2 [5]): 0.23% | logD [6]: 0.23 | Drug uptake [7]: 4.4%

Structure (SMILES): O=c1[nH]c(=O)n([C@H]2C[C@H](O)[C@@H](CO)O2)cc1CCCCF
CC50 (RG2 [1]): > 800 µM | IC50 [3]: 34.5 µM | CC50 [2]: > 800 µM

Structure (SMILES): O=c1[nH]c(=O)n([C@@H]2O[C@H](CO)[C@@H](O)[C@@H]2F)cc1CCCF
CC50 (RG2 [1]): 121 µM | IC50 [3]: 51.2 µM | CC50 [2]: 209 µM

Structure (SMILES): O=c1[nH]c(=O)n([C@@H]2O[C@H](CO)[C@@H](O)[C@@H]2F)cc1I [FIALURIDINE]
CC50 (RG2 [1]): 80 µM | IC50 [3]: 0.7 µM | CC50 [2]: 0.79 µM

Structure (SMILES): O=c1[nH]c(=O)n([C@H]2C[C@H](O)[C@@H](CO)O2)cc1CCCCCF
CC50 (RG2 [1]): > 750 µM | IC50 [3]: 36.8 µM | CC50 [2]: > 650 µM

Structure (SMILES): O=c1[nH]c(=O)n([C@@H]2O[C@H](CO)[C@@H](O)[C@@H]2F)cc1CCC[18F]
Ratio (RG2 [4]): 5 | Drug uptake (RG2 [5]): 0.38% | logD [6]: -0.12 | Drug uptake [7]: 1.9%

Structure (SMILES): O=c1[nH]c(=O)n([C@H]2C[C@H](O)[C@@H](CO)O2)cc1CCCF
CC50 (RG2 [1]): > 450 µM | IC50 [3]: 7.6 µM | CC50 [2]: > 1000 µM

Structure (SMILES): O=c1[nH]c(=O)n([C@H]2C[C@H](O)[C@@H](CO)O2)cc1CCCC[18F]
Ratio (RG2 [4]): 14.9 | Drug uptake (RG2 [5]): 0.59% | logD [6]: -0.24 | Drug uptake [7]: 8.4%

Structure (SMILES): O=c1[nH]c(=O)n([C@@H]2O[C@H](CO)[C@@H](O)[C@@H]2F)cc1CCCC[18F]
Ratio (RG2 [4]): 7.8 | Drug uptake (RG2 [5]): 0.66% | logD [6]: 0.27 | Drug uptake [7]: 3.7%
